Key:
[1] = biological target: T1, Voltage-gated L-type calcium channel (Rattus norvegicus, UniProt P22002+Q02485+P27732); test: Inhibition of L-type calcium channel in endothelium-denuded Wistar rat aorta rings assessed as relaxation of 60 mM K+-induced contraction; details: for inhibition (INH): rat
[2] = biological target: T1, Voltage-gated L-type calcium channel; test: Inhibition of L-type calcium channel in endothelium-denuded Wistar rat aorta rings assessed as relaxation of 30 mM K+-induced contraction
Method in brief: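 Endothelium-denuded rat aorta rings, isometric tension, equilibrated 60 min in PSS gassed with 95% O2/5% CO2 (pH 7.4). Contracted with 0.3 μM phenylephrine, or 30 or 60 mM K+ (KCl replacing NaCl).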

[3] = biological target: T1, Voltage-gated L-type calcium channel; test: Inhibition of L-type calcium channel in endothelium-denuded Wistar rat aorta rings assessed as relaxation of phenylephrine-induced contraction; details: for inhibition (INH): rat
[4] = biological target: T1, Voltage-gated L-type calcium channel; test: Inhibition of L-type calcium channel in endothelium-denuded Wistar rat aorta rings depolarized with 60 mM K+ solution assessed as relaxation of Ca2+-induced contraction
Method in brief: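 Endothelium-denuded rings stimulated with 60 mM K+ for 15 min, then washed 90 min in Ca2+-free PSS with 1 mM EGTA, and stores emptied with 0.3 μM phenylephrine. Depolarized in Ca2+-free 60 mM K+ PSS, then cumulative Ca2+ (0.03−3 mM). Test substance or vehicle present 30 min before and throughout.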

[5] = biological target: T1, Voltage-gated L-type calcium channel; test: Inhibition of L-type calcium channel in endothelium-denuded Wistar rat aorta rings depolarized with 60 mM K+ solution assessed as relaxation of Ca2+-induced contraction at 12 and 40 uM in presence of 10 nM calcium channel agonist (S)-(-)Bay K 8644
Method in brief: (§1)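 Following the cumulative Ca2+ (0.03−3 mM) curve in endothelium-denuded rings depolarized with Ca2+-free 60 mM K+ PSS, with compound or vehicle present from 30 min beforehand, 10 nM (S)-(−)-Bay K 8644 was added after the last Ca2+ addition. Tone expressed as % of the response to 60 mM K+; mean ± SE, n = 4−17.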

[6] = biological target: T1, Voltage-gated L-type calcium channel; test: Inhibition of L-type calcium channel in Wistar rat aorta rings assessed as relaxation of phenylephrine-induced contraction in Ca2+ free medium
Method in brief: (§2)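 Rings in Ca2+-free PSS with 1 mM EGTA for 15 min, then 30 min incubation with vehicle or alkaloid. Contraction to 10 μM phenylephrine reflects sarcoplasmic reticulum Ca2+ release; 3.5 mM Ca2+ is then re-added with phenylephrine still present to index Ca2+ influx. Washed 45 min and repeated at a higher concentration. Expressed as % of 0.3 μM phenylephrine contraction in PSS.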

[7] = biological target: T1, Voltage-gated L-type calcium channel; test: Inhibition of L-type calcium channel in Wistar rat tail artery myocytes assessed as reduction in L-type Ba(2+) current at Vh of -50 mV; details: for inhibition (INH): rat
[8] = biological target: T1, Voltage-gated L-type calcium channel; test: Inhibition of L-type calcium channel in endothelium-intact Wistar rat aorta rings assessed as relaxation of 0.3 uM phenylephrine-induced contraction
[9] = biological target: T1, Voltage-gated L-type calcium channel; test: Inhibition of L-type calcium channel in endothelium-denuded Wistar rat aorta rings depolarized with 60 mM K+ solution assessed as relaxation of Ca2+-induced contraction at 43 and 128 uM in presence of 10 nM calcium channel agonist (S)-(-)Bay K 8644; method in brief: as §1
[10] = biological target: T1, Voltage-gated L-type calcium channel; test: Inhibition of L-type calcium channel in Wistar rat aorta rings assessed as relaxation of phenylephrine-induced contraction in Ca2+ restored medium; method in brief: as §2

Compound | pIC50 [1] | inhibition (INH) [1] | pIC50 [2] | pIC50 [3] | inhibition (INH) [3] | inhibition (INH) [4] | inhibition (INH) [5] | inhibition (INH) [6] | IC50 [7] | inhibition (INH) [7] | pIC50 [8] | inhibition (INH) [9] | inhibition (INH) [10] | inhibition (INH) ([8]; rat)
CSC(=O)N(C)CCc1c[nH]c2ccccc12 | 4.8 | Dose-dependent effect | 4.5 | 4.7 | Dose-dependent effect | Dose-dependent effect | Not Active | Not Active | 251 µM | Dose-dependent effect | 4.4 | – | – | –
CSC(=O)NCCc1c[nH]c2ccccc12 | 4.1 | Dose-dependent effect | 3.9 | 4.3 | Dose-dependent effect | Dose-dependent effect | – | Not Active | – | – | 4.2 | Not Active | Active | –
COc1ccc(CCN(C)CCCC(C#N)(c2ccc(OC)c(OC)c2)C(C)C)cc1OC (stereo not given) | – | Dose-dependent effect | – | – | Dose-dependent effect | – | – | – | – | Dose-dependent effect | – | – | – | Dose-dependent effect

Source: ChEMBL document CHEMBL3352538, “Vascular L-type Ca²⁺ channel blocking activity of sulfur-containing indole alkaloids from Glycosmis petelotii” (J Nat Prod, 2014)
